Data reported in ChEMBL document CHEMBL1671787, “2-Aminothiazoles as therapeutic leads for prion diseases” (J Med Chem, 2011).

How the values were obtained:
[1] = Antiprion activity against PrPsc infected in dividing mouse ScN2a-cl3 cells assessed as reduction in prion load after 5 days by ELISA; type: cell-based; conditions: N2a-cl3, 120 h
Summary of the method: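 ScN2a (RML-infected N2a) cells seeded at 40,000 cells/well in MEM with 10% FBS, GlutaMax, 500 µg/mL geneticin. Compounds added 4 h after seeding, 0.5% final DMSO. Incubated 5 days at 37 °C, 5% CO2. Lysates captured on D18-coated ELISA plates overnight at 4 °C, then HRP-D13 antibody 1 h. EC50 is the mean of three determinations.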

MDCK [2] = assay: Permeability across basolateral to apical side MDR1-expressing MDCK cells; type: ADME, cell-based, Canis lupus familiaris; conditions: dog
Summary of the method: (§1)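 MDR1-MDCK monolayers grown 5–10 days on 1 µm filters. Compound at 10 µM in HBSS pH 7.4 with 25 mM HEPES and 0.05% PS80, added to the apical or basolateral donor chamber. Receiver samples taken every 20 min and quantified by HPLC/UV/MS. Permeability coefficients calculated per interval and averaged; run in duplicate.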

Liver microsomes = assay: Metabolic stability in rat liver microsomes assessed as half life by LC-MS/MS analysis; type: ADME, Microsome
Summary of the method: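 Compound at 1 µM final (0.6% acetonitrile, 0.01% DMSO) in PBS pH 7.4. Incubated with rat hepatic microsomes (~0.3 mg/mL), 1 mM NADPH and 4 mM UDPGA or PBS at 37 °C. Samples taken at 0, 1, 10, 30 and 60 min and quenched in acetonitrile with carbamazepine internal standard. Remaining parent measured by LCMS; duplicate incubations. Midazolam and 4-nitrophenol served as controls.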

MDCK [3] = assay: Permeability across apical to basolateral side MDR1-expressing MDCK cells; type: ADME, cell-based, Canis lupus familiaris; conditions: dog; summary of the method: as §1
Nucleic Acid = assay: Ratio of drug level in FVB mouse to EC50 for PrPsc
Summary of the method: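 Brain (and plasma) levels in wild-type FVB mice given 0, 40, 80, 130 or 210 mg/kg/day for 3 days in liquid rodent diet (PEG400 stock diluted with feed, cocoa, water), 3 mice per dose. At an arbitrary point after feeding (pseudo steady-state), brain homogenised and assayed by LC-MS. Levels set against the mean EC50 from 3 determinations in ScN2a-cl3 cells (5-day PrPSc ELISA).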

Brain [4] = assay: Drug uptake in FVB mouse brain at 40 to 210 mg/kg/day, po administered as part of liquid diet for 3 days; type: ADME, organism-based; set-up: route oral; conditions: in vivo, 72 h
Summary of the method: (§2)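 Wild-type FVB mice (~25 g), three per dose group sharing a cage. Compound was dissolved in PEG400 and diluted into a liquid diet of homogenized rodent feed, cocoa and water. Diet given ad libitum for 3 days; daily dose estimated from ~20 mL/day intake. Doses were 0, 40, 80, 130 or 210 mg/kg/day. After CO2 euthanasia, brain was homogenized with four-fold water and measured by LC-MS.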

Brain [5] = assay: Drug uptake in FVB mouse brain at 130 mg/kg/day, po administered as part of liquid diet for 3 days; type: ADME, organism-based; set-up: route oral; conditions: in vivo, 72 h; summary of the method: as §2

SMILES | EC50 [1] | further results
COc1ccc(-c2csc(Nc3cc4ccccc4cn3)n2)cc1 | 340 nM | 
COc1ccc(-c2csc(Nc3cnccn3)n2)cc1OC | 15600 nM | 
Cc1ccc(Nc2nc(-c3c(-c4ccccc4)noc3C)cs2)nc1 | > 26000 nM | permeability (MDCK [2]): 8.6 ×10⁻⁶ cm/s; t1/2 (Liver microsomes): 19 min; permeability (MDCK [3]): 11.2 ×10⁻⁶ cm/s
COc1ccnc(Nc2nc(-c3cc(-c4ccccc4)no3)cs2)c1 | 250 nM | 
COc1ccc(-c2csc(Nc3ccc(C)cn3)n2)cc1OC | 790 nM | 
COc1ccc(-c2csc(Nc3ncccc3C)n2)cc1OC | 7290 nM | 
Cc1ccc(Nc2nc(-c3ccc(-c4ccccn4)s3)cs2)nc1 | 1230 nM | 
CNc1nc(-c2ccc(OC)c(OC)c2)cs1 | > 32000 nM | 
c1ccc(-c2cc(-c3csc(Nc4cc5ccccc5cn4)n3)on2)cc1 | 800 nM | 
COc1ccc(-c2csc(N(C)c3cc4ccccc4cn3)n2)cc1OC | 140 nM | 
COc1ccc(-c2csc(Nc3cc4ccccc4cn3)n2)cc1OC |  | t1/2 (Liver microsomes): 83 min
c1ccc(-c2cc(-c3csc(Nc4ccncc4)n3)on2)cc1 | 4420 nM | 
Cc1csc(Nc2cc3ccccc3cn2)n1 | > 32000 nM | 
COc1ccc(-c2csc(Nc3ccc(C(F)(F)F)cn3)n2)cc1OC | 2530 nM | permeability (MDCK [2]): 8.7 ×10⁻⁶ cm/s; t1/2 (Liver microsomes): 150 min; permeability (MDCK [3]): 9.4 ×10⁻⁶ cm/s
Cc1ccc(Nc2nc(-c3cc(-c4ccccc4)no3)cs2)nc1 | 940 nM | Ratio (Nucleic Acid): 25; Drug uptake (Brain [4]): Active; Drug uptake (Brain [5]): Active; permeability (MDCK [2]): 8.3 ×10⁻⁶ cm/s; t1/2 (Liver microsomes): 151 min; permeability (MDCK [3]): 6.8 ×10⁻⁶ cm/s
COc1ccc(NC(=O)c2csc(Nc3ccc(C)cn3)n2)cc1OC | 2440 nM | 
COc1ccc(-c2csc(Nc3cccc(C)n3)n2)cc1OC | 3010 nM | 
c1ccc2cc(Nc3nc(-c4ccncc4)cs3)ncc2c1 | 310 nM | 
COc1ccccc1-c1csc(Nc2ccc(C)cn2)n1 | > 29000 nM | 
FC(F)(F)Oc1ccc(-c2csc(Nc3cc4ccccc4cn3)n2)cc1 | > 32000 nM | 
c1ccc(-c2cc(-c3csc(Nc4ccccn4)n3)on2)cc1 | 600 nM | 
c1ccc(-c2csc(Nc3cc4ccccc4cn3)n2)cc1 | 3080 nM | 

SMILES | EC50 [1] | further results
COc1ccc(-c2csc(N(C(C)=O)c3cc4ccccc4cn3)n2)cc1OC | 81 nM | 
Cc1cccc(Nc2nc(-c3cc(-c4ccccc4)no3)cs2)n1 | 820 nM | 
c1ccc(-c2ccc(-c3csc(Nc4cc5ccccc5cn4)n3)s2)nc1 | 2010 nM | 
Cc1ccc(Nc2nc3c(s2)Cc2ccccc2-3)nc1 | 2440 nM | 
COc1ccc(Nc2nc(-c3ccc(OC)c(OC)c3)cs2)nc1 |  | t1/2 (Liver microsomes): 45 min
COc1ccc(Nc2nc(-c3cc(-c4ccccc4)no3)cs2)nc1 | 230 nM | 
COc1ccc(-c2csc(Nc3cccc4ccccc34)n2)cc1OC | > 32000 nM | 
FC(F)(F)c1csc(Nc2cc3ccccc3cn2)n1 | 8660 nM | 
COc1cc2c(cc1OC)-c1nc(Nc3ccc(C)cn3)sc1C2 | 5590 nM | 
COc1ccc(-c2csc(Nc3ccc4ccccc4n3)n2)cc1OC | 430 nM | permeability (MDCK [2]): 8.9 ×10⁻⁶ cm/s; t1/2 (Liver microsomes): 69 min; permeability (MDCK [3]): 9.2 ×10⁻⁶ cm/s
Cc1ccc(Nc2nc(-c3ccccc3)cs2)nc1 | 7880 nM | t1/2 (Liver microsomes): 10 min
COc1ccc(-c2csc(C(=O)Nc3cc4ccccc4cn3)n2)cc1OC | > 10000 nM | 
Cc1ccnc(Nc2nc(-c3cc(-c4ccccc4)no3)cs2)c1 | 1270 nM | 
Cc1ccc(Nc2nc(-c3ccncc3)cs2)nc1 | 1570 nM | permeability (MDCK [2]): 42.3 ×10⁻⁶ cm/s; t1/2 (Liver microsomes): 20 min; permeability (MDCK [3]): 32.6 ×10⁻⁶ cm/s
Cc1ccc(Nc2nc(-c3ccccn3)cs2)nc1 | 860 nM | 
COc1ccc(-c2csc(Nc3ccc4ccccc4c3)n2)cc1OC | 390 nM | 
COc1ccc(-c2csc(NC(=O)c3cc4ccccc4cn3)n2)cc1OC | 8180 nM | 
COc1ccc(-c2csc(Nc3ncccn3)n2)cc1OC | 3930 nM | 
Cc1ccc(Nc2nc(C)cs2)nc1 | > 32000 nM | 
COc1ccc(-c2csc(Nc3ccc(C)cn3)n2)cc1 | 3030 nM | 
COc1ccc(-c2csc(Nc3cc(C)ccn3)n2)cc1OC | 1000 nM | 
